# Screening data deposited in PubChem by several laboratories.
# CCR6 antag: CCR6 (human) receptor antagonism; P51684; CHO-K1 CCR6 PathHunter beta-arrestin, luminescence, CCL20-stimulated; inhibition, % at 20 µM; 340,000 compounds, 0.49% hits; AID 493098;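 active = compounds whose inhibition of the agonist-driven luminescence signal at 20 µM reaches about 50%, limit read from the data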;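 also: cells stimulated with CCL20 at 14 nM final; plate controls were DMSO with CCL20 for no effect and DMSO without agonist for full effect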
# APJ ag: agonists of human APJ apelin receptor; activation, % at 20 µM; AID 2520; 330,000 compounds, 0.11% hits; CHO-K1 APJ PathHunter beta-arrestin, luminescence; 0% DMSO wells, 100% apelin; P35414;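 active = activation more than six SD over the plate average, tested at 20 µM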;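 also: 0% = DMSO alone and 100% = apelin-13 at 10 nM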
# Target sequence (P35414 whole entry, looked up): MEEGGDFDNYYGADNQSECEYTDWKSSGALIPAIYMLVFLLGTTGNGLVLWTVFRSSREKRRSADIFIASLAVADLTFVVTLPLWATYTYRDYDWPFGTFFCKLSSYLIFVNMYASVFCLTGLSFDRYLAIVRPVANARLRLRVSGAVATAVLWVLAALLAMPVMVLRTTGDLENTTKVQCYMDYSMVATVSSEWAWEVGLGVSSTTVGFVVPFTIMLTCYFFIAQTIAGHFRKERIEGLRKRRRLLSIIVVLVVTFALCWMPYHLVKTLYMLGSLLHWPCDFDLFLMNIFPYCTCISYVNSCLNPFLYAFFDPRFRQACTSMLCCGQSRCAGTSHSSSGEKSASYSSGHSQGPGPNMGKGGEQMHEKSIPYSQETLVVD
#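 assay system = CHO-K1 APJ beta-arrestin complementation cell line | input = cell density 1000 per well | dosing = compound 20 µM once, DMSO 1% | timing = compound 90 min 25 °C, reagent 1 h | measured by = luminescence from split beta-galactosidase complementation, Galacton Star/Emerald II substrate | read-out basis = APJ agonist activity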
# APJ antagonist: APJ receptor antagonism. P35414. CHO-K1 APJ beta-arrestin complementation, luminescence. inhibition, % at 20 µM. 330,000 compounds, 0.32% hits;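 active = inhibition above about 40% at 20 µM, limit read from the data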;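 also: cells challenged with 10 nM apelin-13 agonist together with compound; plate controls were apelin-13 plus DMSO wells for no effect and DMSO wells lacking apelin-13 for full effect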
# HTR2A ag: mouse HTR2A agonism via beta-arrestin recruitment; 360,000 compounds, 0.66% hits; CHO-K1 mHTR2A beta-arrestin complementation, luminescence; percent of 30 µM serotonin response; activation, % at 7.6 µM; AID 624169; P35363;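 active = activation above a run cutoff, the mean activation of all tested compounds plus 3 SD, cut at about 14% in these data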;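 also: 0% = plate median of compound wells and 100% = 30 µM serotonin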
# EBI2 block: blocks human EBI2 receptor beta-arrestin signaling; 360,000 compounds, 0.81% hits; AID 651636; P32249; inhibition, % at 5 µM; EBI2 beta-arrestin recruitment, luminescence, 7a,25-OHC stimulated; in the data active = inhibition above about 38%;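 also: enzyme fragment complementation signal reports receptor beta-arrestin coupling in cells; 0% = agonist plus DMSO wells and 100% = wells without agonist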
# CXCR6 block: blocks human CXCR6 beta-arrestin recruitment; O00574; CHO-K1 PathHunter CXCR6 beta-arrestin, luminescence; inhibition, % at 20 µM; 360,000 compounds, 0.36% hits; AID 602244; in the data active = inhibition above about 34%, passing the limit was not always enough;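 also: antagonist mode with CXCL16 agonist at 10 nM final; 0% = 10 nM CXCL16 with DMSO and 100% = unstimulated wells without agonist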
# APJ antag confirm: APJ receptor antagonism confirmation. shares compounds with APJ antagonist. APJ beta-arrestin recruitment, luminescence, antagonist mode. inhibition, % at 20 µM. 950 compounds, 66% hits. AID 2766; in the data active = inhibition above about 50%
# * hit, by the source's call; · = no result given. Only some compounds are listed: those with a hit (about 2.1% of all), similar ones and a draw of the others.
SMILES,CCR6 antag,APJ ag,APJ antagonist,HTR2A ag,EBI2 block,CXCR6 block,APJ antag confirm
N#Cc1cnc(Nc2nc3ccccc3o2)nc1-c1ccccc1,54.7*,-12.1,52.4*,-3.1,18.0,16.5,-1.8
Cc1cc(Br)c(Cl)cc1NC(=O)CN1C(=O)C2C3CC(c4ccccc4)C(C3)C2C1=O (stereo not given),-10.2,-1.7,55.2*,0.6,2.9,-12.0,-20.4
CC(=O)Nc1cccc(NC(=O)CCc2ccccc2)c1,0.7,-5.0,-0.6,8.5,-2.2,2.2,·
C[C@@H](NC(=O)c1nc[nH]c1C(=O)N[C@@H](Cc1ccccc1)C(=O)OCc1ccccc1)c1ccccc1,-6.3,-4.2,7.9,-0.2,-14.0,-1.5,·
Cc1nn(Cc2ccc(Cl)cc2)c(C)c1NC(=O)C1CC=CCC1C(=O)O (stereo not given),20.3,-2.2,50.2*,-1.1,-9.1,-0.8,32.7
CCOc1cc(/C=C2\SC(=S)N(Nc3ccccc3)C2=O)ccc1O,61.9*,-10.6,52.5*,-12.1,16.5,43.7*,107.6*
Cc1ccn2c(=O)nc(SCC(=O)c3ccccc3)nc2c1,6.5,-4.9,20.8,-1.0,3.9,10.0,·
CC1CCN(C(=O)c2cc3c(=O)n4ccccc4nc3s2)CC1,-5.3,3.1,-4.5,1.2,-10.8,-1.9,·
CC1CCCCN1S(=O)(=O)c1ccc(C(=O)N(CCCN(C)C)c2nc3ccc(Br)cc3s2)cc1 (stereo not given),15.6,18.4,48.1*,-11.8,-11.7,-11.3,36.7
O=S(=O)(NCCOc1ccccc1Cl)c1ccc2oc3ccccc3c2c1,15.9,3.7,-2.6,0.7,-10.1,-4.1,·
O=c1cc2oc3cc(O)c(O)cc3c(-c3ccccc3[N+](=O)[O-])c-2cc1O,78.2*,-11.5,60.9*,5.7,10.3,58.5*,105.4*
CCOc1cc(/C=C2/SC(=S)N(Cc3ccccc3)C2=O)ccc1O,54.0*,-8.0,45.9*,-7.9,23.7,42.9*,87.5*
O=C(CSc1nc(-c2ccccc2)c(-c2ccccc2)o1)NC1CCS(=O)(=O)C1 (stereo not given),6.9,-3.7,8.2,-0.9,0.3,1.5,·
CCOC(=O)c1c(C2COc3ccccc3O2)csc1NC(=O)c1ccco1 (stereo not given),10.1,-9.0,42.7*,-2.1,23.4,8.2,77.1*
N/N=C(\c1ccccc1)c1cc(Cl)ccc1N,2.2,-0.2,12.2,-4.0,5.2,3.8,·
COc1cccc(/C=C2\CC(C)Cc3c2nc2ccccc2c3C(=O)O)c1OC (stereo not given),9.9,-1.1,48.7*,5.0,-4.1,-3.2,-18.0
O=[N+]([O-])c1cccc(/C=N/NS(=O)(=O)c2ccccc2)c1,46.7,-9.8,65.5*,10.2,4.9,9.7,67.5*
CC1(O)CC(c2ccc(Cl)cc2)=NN1C(=O)c1ccc([N+](=O)[O-])cc1 (stereo not given),68.0*,-8.3,40.9*,2.1,20.3,16.8,69.9*
COc1cc(/C=C2/C(=O)NN(c3ccccc3)C2=O)cc(Br)c1O,39.6,-5.8,34.4,3.9,1.2,32.3,·
CC1=NN(c2ccc(C)cc2)C(=O)/C1=C\c1ccc(Br)s1,11.8,-1.6,-14.6,2.2,38.2,-0.9,·
CC1Nc2ncnc(N3CCN(c4ccccn4)CC3)c2N(Cc2ccccc2)C1=O (stereo not given),79.0*,-20.4,64.6*,-19.5,44.6*,68.5*,109.9*
CCC(C)[C@H](NC(=O)C1CC(=O)N(c2ccc3c(c2)OCCO3)C1)C(=O)NC1CCCC1 (stereo not given in full),-0.9,3.0,-6.1,-4.9,5.6,1.3,·
O=C(CSc1nc2ccccc2o1)Nc1nncs1,-1.8,-5.0,52.4*,-4.0,3.5,-8.3,23.2
Cc1ccc(-c2csc3ncnc(SCC(=O)NCC4CCCO4)c23)cc1 (stereo not given),13.7,-1.5,17.5,2.7,14.4,8.0,·
COC(=O)[C@@H]1[C@@H](C)OC(=O)N[C@H]1c1ccccc1,4.0,5.4,11.3,-0.7,-6.9,1.5,·
SMILES,CCR6 antag,APJ ag,APJ antagonist,HTR2A ag,EBI2 block,CXCR6 block,APJ antag confirm
CC(C)c1nnc(NC(=O)c2nc(S(=O)(=O)Cc3ccccc3F)ncc2Cl)s1,-5.3,-0.5,-3.7,·,·,·,·
C/C(=N\NC(=O)c1cc(C)oc1C)c1ccc(N2CCOCC2)cc1,9.7,-2.9,1.5,1.2,-6.6,1.4,·
Cc1ccc2cccc(N)c2n1,10.0,2.2,41.2*,-0.2,-3.2,-0.4,1.6
O=C(CSc1ncn[nH]1)N1CCN(S(=O)(=O)c2ccccc2)CC1,9.2,-0.1,14.0,3.3,-1.8,2.3,·
O=C(NN1C(=O)/C(=C/c2ccc(O)c([N+](=O)[O-])c2)SC1=S)c1ccccc1Cl,54.0*,-9.7,46.8*,3.1,15.1,39.0*,68.8*
N#Cc1cnn2c3c(cnc12)C(=O)N1CCc2ccccc2C1C3 (stereo not given),29.1,-6.0,47.6*,-2.9,8.9,11.9,29.1
Fc1ccc(NC(=S)Nc2ccc(Cl)cc2Cl)cc1,12.8,-1.6,57.3*,·,·,·,62.6*
CCOC(=O)/C=C/S(=O)(=O)c1ccc(NC(C)=O)cc1,48.4,0.2,44.1*,-3.7,-7.1,34.0,83.2*
CCC1NC(=O)c2cc3ccccc3cc2-n2c1nc1ccc(F)cc1c2=O (stereo not given),·,·,·,-4.5,7.9,-10.5,·
CCOC(=O)C1(Cc2ccc(Cl)cc2)CCN(C2CCC2)CC1,-7.2,-1.1,17.2,0.7,-3.3,-7.3,·
CCOC(=O)C1CCN(c2nc(C)nc3c2oc2ccccc23)CC1,3.0,-4.9,44.6*,1.4,1.1,2.9,29.9
Cc1ccc(/C(CSc2nccn2-c2ncc(C(F)(F)F)cc2Cl)=N\O)cc1,-8.1,-3.5,17.4,2.0,11.5,-4.5,·
NC(=O)c1ccccc1OCC(=O)N1CCC(Cc2ccccc2)CC1,8.2,-0.6,42.9*,4.5,-6.5,-0.6,-31.9
CCOC(=O)c1nnc2cc(-c3ccccc3)nn2c1C,-6.0,-3.7,8.2,4.2,-0.1,1.5,·
Nc1nc(-c2ccc(Cl)cc2)c(N=Nc2ccc(S(=O)(=O)N3CCOCC3)cc2)s1,71.3*,-3.9,48.8*,0.3,31.9,51.4*,89.0*
COc1ccc(NS(=O)(=O)c2ccc3[nH]c(=O)[nH]c3c2)cc1OC,3.3,-4.7,-1.2,-7.4,-3.7,-5.1,·
COC(=O)c1ccc(N/N=C/c2cc([N+](=O)[O-])cc(OC)c2O)cc1,57.4*,-8.1,59.3*,-2.4,13.4,41.6*,85.0*
NC(=O)c1ccc(Nc2nc(C(N)COCc3ccccc3)cs2)cc1 (stereo not given),·,·,·,11.2,-3.5,-2.6,·
Cn1nc(C(=O)Nc2ccc(Cl)cc2)cc1C(=O)Nc1ccc(Cl)cc1,-4.0,1.2,7.4,4.4,2.4,-4.7,·
O=C(CNc1ccc(Br)cc1)c1ccccc1,80.7*,-14.5,94.3*,0.4,31.2,45.4*,104.0*
